Measured values taken from article PMC3502708 (Journal of molecular biology, 2012).

Tests used:
ING5 PHD finger = conditions: ref [13]; cited from earlier work
MORF PHD1/2 fingers [1] = molecular target: T1, MORF PHD1/2 fingers (Homo sapiens, UniProt Q8WYB5); assay: NMR titration; format: binding; conditions: for Chemical shift changes / binding of MORF PHD1/2 by NMR (in words): 0.1 mM 15N-labeled PHD1/2, 298K
T1 sequence (Q8WYB5 211-329): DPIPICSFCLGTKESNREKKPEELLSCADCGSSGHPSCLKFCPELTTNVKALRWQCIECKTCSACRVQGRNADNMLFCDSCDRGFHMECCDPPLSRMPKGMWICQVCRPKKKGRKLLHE

[2] = molecular target: double PHD fingers of DPF3; conditions: read-out: Kd, double PHD fingers of DPF3; ref [31]; cited from earlier work
MOZ PHD1/2 fingers = MOZ PHD1/2 fingers (Homo sapiens, UniProt Q92794); assay: Tryptophan fluorescence binding, MOZ PHD1/2; conditions: as seen in NMR and fluorescence assays
MORF PHD1/2 fingers [3] = molecular target: T1, MORF PHD1/2 fingers; assay: Tryptophan fluorescence binding, MORF PHD1/2; conditions: 25 °C, H3un vs acetylated peptides
[4] = tested on: endogenous H3K14ac / histone H3 in HEK293 cells; format: cell-based; conditions: TSA 3 μM, 6 h prior to harvesting, Flag-N-MORF IP
In short: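 HEK293 cells were seeded at 300,000 per 6 cm dish and lipofection-transfected with Flag-tagged MORF N-terminal constructs (aa 1–352, or aa 1–215 lacking PHD1/2). After about 48 h, cells were lysed in buffer with 150 mM KCl and immunoprecipitated on anti-Flag M2 agarose. Beads were washed extensively and eluted in 50 mM phosphoric acid. Blots were probed with anti-Flag, anti-H3K14ac and anti-H3. Where indicated, TSA (3 μM) was added to the medium 6 h before harvest.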

Chain of MOZ PHD1/2 fingers (Q92794 207-318): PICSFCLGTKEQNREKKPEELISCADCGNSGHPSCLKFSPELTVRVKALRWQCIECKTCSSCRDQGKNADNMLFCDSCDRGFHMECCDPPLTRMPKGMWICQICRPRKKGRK

H3un: peptide corresponding to amino acids 1–12 of unmodified histone H3 (NMR); length for fluorescence not printed
Binding to ING5 PHD finger (in words) (ING5 PHD finger): does not associate with H3un | Binding of MORF PHD1/2 by NMR, short peptide (in words) (MORF PHD1/2 fingers [1]; 1H,15N HSQC titration, 298K, short peptide, amino acids 1–12): Substantial chemical shift changes | Kd [2]: 2000 nM | Affinity of MOZ PHD1/2 relative to H3K14ac and H3K9ac (MOZ PHD1/2 fingers): two to three fold weaker | Affinity of MORF PHD1/2 relative to H3K9ac and H3K14ac (MORF PHD1/2 fingers [3]): two to three fold weaker

H3 (3–10): peptide comprising amino acids Thr3-Ser10 but missing Ala1 and Arg2 (TKQTARKS)
Chemical shift changes of MORF PHD1/2 with 5-fold excess of peptide (in words) (MORF PHD1/2 fingers [1]; 1H,15N HSQC, 298K, 5-fold excess of H3 (3–10)): no changes in the NMR spectra of PHD1/2

CC(/C=C/C(=O)NO)=C\[C@@H](C)C(=O)c1ccc(N(C)C)cc1 [trichostatin A (TSA), trichostatin A, reference compound]
Effect on association of N-MORF with histone H3 [4]: enhanced the association of N-MORF with histone H3

C[C@H](N)C(=O)N[C@@H](CCCNC(=N)N)C(=O)N[C@H](C(=O)N[C@@H](CCCC[N+](C)(C)C)C(=O)N[C@@H](CCC(N)=O)C(=O)N[C@H](C(=O)N[C@@H](C)C(=O)N[C@@H](CCCNC(=N)N)C(=O)N[C@@H](CCCCN)C(=O)N[C@@H](CO)C(=O)N[C@H](C(=O)NCC(=O)O)[C@@H](C)O)[C@@H](C)O)[C@@H](C)O [H3K4me3]
Chemical shift changes / binding of MORF PHD1/2 by NMR (in words) (MORF PHD1/2 fingers [1]; 1H,15N HSQC titration): small changes in the NMR spectra of PHD1/2 | Affinity of MORF PHD1/2 relative to H3un or H3K9ac (MORF PHD1/2 fingers [1]; NMR titration, 298K): three orders of magnitude lower than affinity of this protein toward H3un or H3K9ac

H4 peptide (residues 1–23): H4 peptide (residues 1–23) [reference compound]
Chemical shift changes / binding of MORF PHD1/2 by NMR (in words) (MORF PHD1/2 fingers [1]; 1H,15N HSQC titration): unable to trigger chemical shift changes in MORF PHD1/2

CC(=O)NCCCC[C@H](N)C(=O)O [acetylated lysine amino acid, reference compound]
Chemical shift changes / binding of MORF PHD1/2 by NMR (in words) (MORF PHD1/2 fingers [1]; 1H,15N HSQC titration): lack of any significant resonance perturbations

H3 peptide (amino acids 1–20): longer unmodified H3 peptide (amino acids 1–20)
Chemical shift changes / binding of MORF PHD1/2 by NMR (in words) (MORF PHD1/2 fingers [1]; 1H,15N HSQC titration): induced similar resonance perturbations
